Source: PubChem (Sanford-Burnham Center for Chemical Genomics)
The list is not random: actives were taken first. Their share in the collection is about 2.3%.
SUMO1 PPI mod – SUMO1-SIM interaction modulation; P63165; SUMO1 binding to a labelled peptide, TR-FRET, 1 h; inhibition, % at 20 µM; 0.33% of 360,000 active; in the data active = inhibition above about 37%
Target sequence (P63165 whole entry, looked up): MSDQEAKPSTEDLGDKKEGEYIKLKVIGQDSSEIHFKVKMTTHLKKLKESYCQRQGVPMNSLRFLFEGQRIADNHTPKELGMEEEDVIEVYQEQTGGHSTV
DNMT1 inh – DNMT1 (human) enzyme inhibition; P26358; DNMT1 molecular beacon, Hinp1I cleavage, fluorescence; inhibition (reported as % activation of signal), % at 10 µM; 0.83% of 360,000 active; AID 588458; in the data active = inhibition above about 50%
Rpn11 block – inhibitors of human proteasome Rpn11 | O00487 | human 26S proteasome, Ub4-pepOG fluorescence polarization; 20S core pre-blocked with epoxomicin | inhibition, % at 20 µM | 0.59% of 360,000 active | AID 588493;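 active = inhibition at 20 µM, scaled to each plate's controls, above about 33%, limit read from the data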
Target sequence (O00487 whole entry, looked up): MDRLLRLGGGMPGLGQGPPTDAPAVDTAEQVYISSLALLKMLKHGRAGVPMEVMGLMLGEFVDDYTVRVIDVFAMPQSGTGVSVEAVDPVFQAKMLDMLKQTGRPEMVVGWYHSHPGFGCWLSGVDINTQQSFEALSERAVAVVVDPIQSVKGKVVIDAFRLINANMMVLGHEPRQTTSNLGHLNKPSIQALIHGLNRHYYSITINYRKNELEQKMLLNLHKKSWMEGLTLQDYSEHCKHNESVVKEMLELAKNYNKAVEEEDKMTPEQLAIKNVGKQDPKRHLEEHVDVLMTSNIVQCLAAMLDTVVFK
STEP inh – blocks human striatal-enriched tyrosine phosphatase; P54829; recombinant STEP, OMFP fluorogenic substrate, fluorescence; inhibition, % at 20 µM; 0.25% of 360,000 active;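 active = inhibition at 20 µM, scaled per plate between control wells, above about 37%, limit read from the data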
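System: STEP phosphatase, cell-free reaction; Buffer or medium: Bis-Tris pH 6.0 buffer with DTT, detergent; Incubation: 20 min at room temperature, dark; Measured by: fluorescence, 480/540 nm.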
Scp-1 inhibitor – inhibitors of human Scp-1 phosphatase; Q9GZU7; Recombinant Scp1, phosphopeptide, malachite green phosphate absorbance; inhibition, % at 20 µM; 0.88% of 340,000 active;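 active = inhibition above about 50% at 20 µM, limit read from the data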
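Test system: SCP-1 phosphatase catalytic domain, residues 76-261; measured by: colorimetric phosphate reagent with accelerator and stabiliser, absorbance at 630 nm; timing: enzyme reaction 45 min at room temperature, colour 5 min, stabilisation 30 min; also added: Phosphorylated 17-residue peptide substrate; compound dosing: one concentration, 20 µM, with 1.0% DMSO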
LMPTP block – LMPTP (human) inhibition | P24666 | recombinant LMPTP-A, OMFP fluorogenic substrate, fluorescence intensity | AID 651560 | 0.22% of 360,000 active | inhibition, % at 20 µM;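 active = compounds that cut the enzyme signal by at least half of the control window in the single-dose screen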
Target sequence (P24666 whole entry, looked up): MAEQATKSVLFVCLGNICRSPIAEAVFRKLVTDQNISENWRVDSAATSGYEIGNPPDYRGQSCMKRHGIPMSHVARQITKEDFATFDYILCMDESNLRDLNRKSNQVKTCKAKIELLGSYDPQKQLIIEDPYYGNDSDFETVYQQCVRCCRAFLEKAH
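material = LMPTP-A | quantity = 0.625 nM enzyme | reagent = OMFP substrate, 400 µM final | buffer or medium = Bis-Tris pH 6.0, DTT, detergent | detection = endpoint fluorescence intensity from OMFP dephosphorylation | dosing = single 20 µM dose | read-out basis = % inhibition relative to no-enzyme and uninhibited control wells | control set = no-enzyme and uninhibited controls | timing = 50 min at room temperature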
Scp-1 conf – confirmation of human Scp-1 phosphatase inhibitors. shares compounds with Scp-1 inhibitor. recombinant SCP-1 catalytic domain, phosphate release, malachite green absorbance. inhibition, % at 20 µM. 61% of 2,500 active
Scp-1 MG ctr – interferes with malachite green readout, flagging false Scp-1 hits; shares compounds with Scp-1 inhibitor; Colorimetric interference counterscreen, malachite green absorbance 630 nm; apparent inhibition (interference), % at 20 µM; 2,500 tested, under 10 active; AID 540313;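 also: compounds added after enzyme reaction finished so only phosphate colour detection is probed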
Scp-1 Tm shift – binds human Scp-1, shifting its melting temperature; thermal shift relative to vanadate control, % at 40 µM; Recombinant SCP1, Sypro Orange thermal shift Tm; shares compounds with Scp-1 inhibitor; 25% of 1,500 active;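 active = substances whose mean melting-temperature shift, as a percentage of the reference inhibitor's shift, reaches about 5.3%, limit read from the data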
A number is an active result; n = inactive; x = not tested or not shown.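 The calls were made as follows, unless noted: active = inhibition of at least 30% at 20 µM; inactive = the rest.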

SMILES	SUMO1 PPI mod	DNMT1 inh	Rpn11 block	STEP inh	Scp-1 inhibitor	LMPTP block	Scp-1 conf	Scp-1 MG ctr	Scp-1 Tm shift
CC(C)c1ccc(NC(=O)c2cc([N+](=O)[O-])ccc2N2CCOCC2)cc1	n	n	n	n	55.0	n	n	n	x
Cc1cccn2c(=O)c3cc(C#N)c(=NC(=O)c4ccccc4)n(Cc4ccco4)c3nc12	n	n	n	n	87.2	n	n	n	x
COCCn1c(=NC(=O)c2cccs2)sc2cc(NC(C)=O)ccc21	n	n	n	n	n	n	x	x	x
NC(=O)c1sc2nc3c(c(-c4ccco4)c2c1N)CCCC3	n	n	n	n	n	n	x	x	x
O=C(Nc1cccc(S(=O)(=O)N2CCCC2)c1)[C@H]1C[C@H](O)[C@@H](CO)O1	n	n	n	n	x	n	x	x	x
O=C(C1COc2ccccc2O1)N1CCN(c2ccc(C(F)(F)F)cn2)CC1 (stereo unspecified)	n	n	n	n	87	n	n	n	x
Cn1c(NN)nc2c1c(=O)n(Cc1ccccc1)c(=O)n2C	n	n	n	n	68	n	62	n	9.4
Cc1ccccc1OCCOC(=O)c1cc(S(=O)(=O)N2CCCCC2)ccc1N1CCOCC1	n	n	n	n	n	n	x	x	x
Cc1cc(=O)[nH]c(SCC(=O)Nc2ccc(S(N)(=O)=O)cc2)n1	n	n	n	n	51	n	48	n	n
COc1ccc(NC(=S)Nc2cccc(C(F)(F)F)c2)c(C)c1	n	n	n	n	n	n	x	x	x
CN(C(=O)CCN1C(=O)/C(=C/c2ccccc2)SC1=S)C1CCS(=O)(=O)C1 (stereo unspecified)	80.4	n	n	n	76.4	n	n	n	x
CC1CCCN(S(=O)(=O)c2ccc(S(=O)(=O)N3CCC4(CC3)OCCO4)cc2)C1 (stereo unspecified)	n	n	n	n	n	n	x	x	x
N=C1/C(=C/c2ccc(-c3cccc(C(=O)O)c3)o2)C(=O)N=C2SC(CC(=O)N3CCOCC3)=NN12	n	56	n	n	79	n	58	n	n
N#CCCN(Cc1ccccc1)C(=O)c1nccnc1C(=O)O	n	n	n	n	n	n	x	x	x
Nc1ccc(-c2nc3ccc(N)cc3[nH]2)cc1	n	n	n	n	n	n	x	x	x
CCOc1ccc(NC(=O)CN(C)C(=O)c2ccc(N3CCCC3)c([N+](=O)[O-])c2)cc1OCC	n	n	n	n	52.7	n	n	n	x
O=C(NCc1ccccc1F)C1CCCN(S(=O)(=O)N2CCOCC2)C1 (stereo unspecified)	n	n	n	n	n	n	x	x	x
COc1cccc(N2CCN(C(=O)c3ccc(OC)c(S(=O)(=O)NC4CC4)c3)CC2)c1	n	n	n	n	x	n	x	x	x
Cc1sc2ncn(CC(=O)N3CCCCC3)c(=O)c2c1S(=O)(=O)N1CCC(C)CC1	n	n	n	n	n	n	x	x	x
O=C(c1ccc(Cl)cc1Cl)N1CCC(c2nc3c(nnn3Cc3ccco3)c(=O)[nH]2)CC1	n	n	n	n	n	n	x	x	x
C/C(=N/NC(N)=S)c1cc2ccc(O)cc2oc1=O	n	n	x	n	54.9	n	35.9	n	n
COc1ccccc1NC(=O)CSc1sc2c(O)cc(=O)[nH]c2c1C#N	n	n	n	n	77	n	33	n	13
COc1ccccc1C(=O)NC(=S)Nc1ccccc1N1CCCC1	n	n	n	n	x	n	x	x	x
O=C(CSc1nc(O)cc(=O)[nH]1)C1CC1	n	n	n	n	53	n	n	n	x
COc1ccc(/C=N/NC(=O)c2cccc(NC(=O)c3ccc(Cl)cc3)c2)c(OC)c1	n	n	n	n	83.5	n	66.0	n	n
SMILES	SUMO1 PPI mod	DNMT1 inh	Rpn11 block	STEP inh	Scp-1 inhibitor	LMPTP block	Scp-1 conf	Scp-1 MG ctr	Scp-1 Tm shift
Fc1ccc2cnc(-c3ccccc3)c(-c3ccc(C(F)(F)F)cc3)c2c1	n	n	n	n	72	n	n	n	x
Cc1ccc(S(=O)(=O)N(C)c2ccc(C(=O)NCc3cccnc3)cc2)cc1	n	n	n	n	79	n	n	n	x
CC(NC(=O)COC(=O)c1cccc(S(=O)(=O)N2CCCC2)c1)c1ccccc1 (stereo unspecified)	n	n	n	n	53.0	n	n	n	x
CN(Cc1ccccc1OCCO)CC1CCCN(CCc2ccc(Cl)cc2)C1 (stereo unspecified)	n	n	n	n	n	n	x	x	x
O=C(CSc1nc(-c2ccccc2)nc2ccc(F)cc12)Nc1cccc(C(=O)O)c1	n	n	n	n	67	63	60	n	n
O=C(CCCN1C(=O)/C(=C/c2cccs2)SC1=S)Nc1ccccn1	n	n	n	n	n	n	x	x	x
COc1ccc(NC(=O)CSc2nc(-c3ccco3)nc3cc(=O)[nH]n23)cc1Cl	n	n	n	n	53.2	n	n	n	x
O=C(CCC1N=C2c3ccccc3N=C(SCC(=O)NCc3ccco3)N2C1=O)NCc1ccco1 (stereo unspecified)	n	n	n	n	83	n	69	n	n
O=C(CC1NCCNC1=O)Nc1ccc([N+](=O)[O-])cc1 (stereo unspecified)	n	n	n	n	n	n	x	x	x
O=C(c1cc2ncc(Br)cn2n1)N1CCN(C(=O)c2ccco2)CC1	n	n	n	n	56.2	n	42.7	n	n
COCCCn1c(SCC(=O)N2CCOCC2)nc2cc(Cl)ccc2c1=O	n	n	n	n	n	n	x	x	x
CC(=O)Nc1cc(NC(C)=O)cc(C(=O)N2CCCC3CCCCC32)c1 (stereo unspecified)	n	n	n	n	61	n	54	n	5.7
Cc1ccc(-c2cc(C(F)(F)F)n3ncc(C(=O)NCc4ccco4)c3n2)cc1	n	n	n	n	n	n	x	x	x
CCOC(=O)N1CCC(NC(=O)c2cccc3c2C(=O)N(c2ccc(OC)cc2)C3)CC1	n	n	n	n	51.7	n	49.2	n	n
O=[N+]([O-])c1cc(-c2ccc(/C=N/n3cnnc3)o2)ccc1Cl	n	n	n	n	n	n	x	x	x
CC(=O)N1CCOc2ccc(S(=O)(=O)NCc3ccc(C)cc3)cc21	n	n	n	n	n	n	x	x	x
O=C(Cc1ccc(S(=O)(=O)N2CCOCC2)s1)Nc1ccc(N2CCOCC2)cc1	n	n	n	n	n	n	x	x	x
CC[N+]1(CC(O)COC2CC(C)CC(C)(C)C2)CCOCC1 (stereo unspecified)	n	n	n	n	105	n	91	n	n
NNc1nccc(Nc2ccccc2C(=O)O)n1	n	n	n	n	66.2	n	65.1	n	n
